Assay outcomes: PubChem BioAssay, Broad Institute
Hits are enriched below; roughly 2.4% of the tested compounds scored in any of these assays.
rRNA inh HTS = reduced GFP signal of wild-type E. coli, primary screen, bacterial rRNA inhibitor project, GFP/RFP fluorescence, OD600, single point; E. coli WT GFP vs humanized-ribosome RFP mutants, 24 h; stronger effect = lower value; DMSO median 0, no signal -100; GFP signal change (wild-type ribosome), % (concentration not given with the values); hit rate 1.6% among 350,000;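 active = significant combined selectivity score with lowered wild-type GFP, culture density cut under 30%, mutant RFP and density less affected; inactive = any of these conditions unmet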
S100A4 inh HTS = inhibitors of S100A4-myosin IIA peptide binding, primary screen, biochemical, fluorescence polarization, TAMRA-MyoIIA peptide; inhibition, % at 10.7 µM; hit rate 0.14% among 360,000; Protein S100-A4 (Homo sapiens), P26447;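 active = mean inhibition of at least 70% across replicates, with every replicate also reaching that level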
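assay system = human S100A4 monomer with TAMRA-labelled myosin IIA peptide | also added = labelled myosin peptide probe, 5 nM | incubation = 5 min between mix addition and reading | control set = DMSO and TFP controls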
ERAP1 HTS inh = human ERAP1 aminopeptidase inhibitors, primary screen, biochemical, single point, plate reader | recombinant ERAP1, Leu-AMC fluorescence, 60 min | inhibition, % at 10.7 µM | hit rate 0.15% among 340,000 | AID 652197, 2013;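 active = mean replicate inhibition of at least 30%, or all replicates individually reaching that 30% level; inactive = mean below 30% and not every replicate reaching it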
Target sequence (Q9NZ08 whole entry, looked up): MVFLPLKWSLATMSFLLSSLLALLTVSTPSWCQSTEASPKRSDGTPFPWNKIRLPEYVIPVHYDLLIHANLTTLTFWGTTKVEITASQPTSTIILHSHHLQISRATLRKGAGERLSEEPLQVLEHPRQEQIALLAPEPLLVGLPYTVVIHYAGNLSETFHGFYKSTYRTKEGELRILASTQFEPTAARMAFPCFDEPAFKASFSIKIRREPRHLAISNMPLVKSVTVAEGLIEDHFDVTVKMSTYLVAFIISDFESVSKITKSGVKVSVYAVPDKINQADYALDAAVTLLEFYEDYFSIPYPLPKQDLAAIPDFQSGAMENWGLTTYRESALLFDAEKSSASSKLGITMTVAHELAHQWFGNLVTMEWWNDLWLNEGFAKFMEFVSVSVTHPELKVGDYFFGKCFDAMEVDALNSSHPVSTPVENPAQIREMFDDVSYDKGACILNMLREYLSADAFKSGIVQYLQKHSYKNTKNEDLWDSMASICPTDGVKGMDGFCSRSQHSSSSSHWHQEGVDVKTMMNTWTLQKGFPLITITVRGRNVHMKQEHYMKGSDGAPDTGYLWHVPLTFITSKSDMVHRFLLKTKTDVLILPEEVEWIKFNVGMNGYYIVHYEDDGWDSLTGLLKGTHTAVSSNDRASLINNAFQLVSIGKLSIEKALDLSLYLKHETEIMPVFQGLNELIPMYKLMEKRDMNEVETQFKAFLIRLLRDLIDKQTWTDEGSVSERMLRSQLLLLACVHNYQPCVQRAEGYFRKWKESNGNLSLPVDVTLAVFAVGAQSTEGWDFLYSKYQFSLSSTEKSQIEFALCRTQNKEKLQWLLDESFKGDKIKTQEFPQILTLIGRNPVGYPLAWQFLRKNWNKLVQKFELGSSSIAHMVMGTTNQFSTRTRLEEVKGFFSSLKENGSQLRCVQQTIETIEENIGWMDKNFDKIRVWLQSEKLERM
ARNT TACC3 PPI = disruptors of ARNT/TACC3 protein interaction, primary screen, biochemical, AlphaScreen, single concentration | inhibition, % at 9.99 µM | hit rate 0.66% among 390,000 | AlphaScreen His-ARNT PAS-B/GST-TACC3 binding, luminescence; TACC3 fragment carries E629A point mutation | Transforming acidic coiled-coil-containing protein 3 (Homo sapiens), Q9Y6A5 | AID 623870, 2012;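 active = mean inhibition of replicates at least 50% and at least half of replicates each reaching 50%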
PGC1a acetyl inh = inhibitors of PGC1a acetylation signal, primary screen, cell-based, U2OS, AlphaScreen, inhibitor mode. AlphaScreen anti-acetyl-lysine; with virally co-expressed GCN5 acetyltransferase. hit rate 0.17% among 350,000. inhibition, % at 15.6 µM;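 active = every replicate shows inhibition of at least 40%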
CASP6 VEID inh = human caspase-6 inhibitors, primary screen, biochemical, VEID-R110 fluorescence, single point, set 2; inhibition, % at 12.5 µM; P55212; purified caspase-6, Z-VEID-R110 cleavage fluorescence; AID 686996, 2013; hit rate 0.53% among 350,000;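 active = mean inhibition across replicates at least about 35%, with every replicate also reaching that limit, limit read from the data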
A number is an active result; - = inactive; ? = inconclusive; . = no result given.

SMILES	rRNA inh HTS	S100A4 inh HTS	ERAP1 HTS inh	ARNT TACC3 PPI	PGC1a acetyl inh	CASP6 VEID inh
CN(C)CCCNC(=O)C[C@@H]1CC[C@@H](NS(=O)(=O)c2ccc(F)cc2)[C@@H](CO)O1	-	-	-	-	-	-
CC(C)NC(=O)Nc1ccc2c(c1)C(=O)N([C@H](C)CO)C[C@@H](C)[C@H](CN(C)S(=O)(=O)c1ccccc1)OCCCC[C@@H](C)O2	-	121	-	-	?	-
O=CN/N=C/c1c(O)ccc2ccccc12	-20	-	-	-	.	-
CCOC(=O)c1c(C)oc2c1cc(NS(=O)(=O)c1ccc(C(=O)O)cc1)c1ccccc12	-	-	-	-	-	61.7
CC1(Cc2ccc(Cl)cc2)C(=O)Nc2ccc(-c3cccnc3)cc21 (stereo unspecified)	-	-	-	.	46	-
COc1cc(/C=C2\C(=N)N3N=C(S(C)(=O)=O)SC3=NC2=O)ccc1OC(=O)c1ccco1	-	-	-	-	.	41.1
COc1cc(/C=C2\C(=N)N3N=C(S(C)(=O)=O)SC3=NC2=O)ccc1OC(=O)c1cccs1	-	-	-	-	.	43.3
O=[N+]([O-])c1ccc(NN=Cc2ccccc2O)nc1	-	-	-	-	-	-
CC(C)NC(=O)Nc1ccc2c(c1)C(=O)N([C@@H](C)CO)C[C@@H](C)[C@H](CN(C)C(=O)C1CCCCC1)OCCCC[C@H](C)O2	-	-	-	46	-	-
CSc1c(-c2ccccn2)c(N)nn1C(=O)C1CC1	-24	-	-	-	-	-
O=C(Cc1ccccc1)N/N=C/c1ccccn1	.	.	.	.	-	.
O=C(O)c1cc(/C=C/c2ccc(N3CCOCC3)c([N+](=O)[O-])c2)nc2ccccc12	-	-	-	.	-	-
CCC(=O)Nc1ccc2c(c1)OC[C@H](C)N(Cc1nccs1)C[C@H](C)[C@H](OC)CN(C)C2=O	-	-	-	.	-	-
Cc1ccc(S(=O)(=O)N(CC2CO2)c2ccccc2[N+](=O)[O-])cc1 (stereo unspecified)	-	-	-	-	79.1	-
CNC[C@H]1Oc2c(cccc2N(C)C)C(=O)N(C)C[C@@H]1C	-	.	.	.	.	.
CCOC(=O)c1cnc2c(cnn2C)c1NCc1ccc(OC)cc1	-19	-	-	-	-	-
COc1cccc(NC(=O)N[C@@H]2C=C[C@@H](CC(=O)NCc3ccncn3)O[C@@H]2CO)c1	-	90	-	.	.	-
Nc1[nH]n2c(=O)cc(-c3ccccc3)nc2c1N=Nc1ccc(S(N)(=O)=O)cc1	-24	-	-	.	-	-
O=C(C[C@H]1C[C@@H]2c3cc(NC(=O)Nc4ccc(F)cc4)ccc3O[C@@H]2[C@H](CO)O1)NC1CCCCC1	-	.	.	-	-	.
COc1ccc(NS(=O)(=O)c2cc(NC(=O)c3cnccn3)ccc2OC)cc1Br	-30.9	-	-	-	-	.
CC(C)NC(=O)[C@@]1(c2ccc([N+](=O)[O-])cc2)CC(=O)N(CC23CC4CC(CC(C4)C2)C3)[C@@H]1c1ccc(CO)cc1	.	-	-	-	-	-
O=C(C[C@@H]1CC[C@H]2[C@@H](COC[C@H](O)CN2Cc2ccccc2)O1)NCCCN1CCOCC1	-	-	-	-	-	-
COc1ccc(/C=C/CN2CCCC(CO)(Cc3cccc(Cl)c3)C2)cc1 (stereo unspecified)	-47.2	-	-	-	-	-
O=C(COC(=O)c1cccc(OC(F)F)c1)Nc1cccc(S(=O)(=O)N2CCCC2)c1	-	-	-	-	-	60
COc1cc(NC(=O)C(c2ccccc2)c2ccccc2)c(C(=O)O)cc1OC	-24	-	-	-	-	-
SMILES	rRNA inh HTS	S100A4 inh HTS	ERAP1 HTS inh	ARNT TACC3 PPI	PGC1a acetyl inh	CASP6 VEID inh
C[C@H](CO)N1C[C@H](C)[C@H](CN(C)Cc2ccc3c(c2)OCO3)Oc2c(NC(=O)c3nc4ccccc4s3)cccc2C1=O	-	-	-	.	.	-
CCCCCCC1CC(=O)NC(=S)N1 (stereo unspecified)	-	-	-	-	62.8	-
C[C@H]1CN([C@@H](C)CO)C(=O)CCCn2cc(nn2)CO[C@H]1CN(C)C(=O)Cc1ccccc1	-	.	.	.	-	.
Cc1ccc(CNC(=O)c2ccc(CS(=O)(=O)c3ccccc3)o2)cc1	-	-	-	-	44	-
CCCNC(=O)N1C[C@H]2[C@@H](c3ccccc31)[C@H](CO)N2CC1CCCCC1	-	-	-	-	-	-
Cc1ccc([C@@H]2CC=C(C(=O)O)CN2S(=O)(=O)c2ccc(C)cc2)cc1	-	-	-	-	.	-
Cc1cc([N+](=O)[O-])nn1CC(=O)N/N=C/c1ccccc1O	-	-	.	67.6	-	-
O=S(=O)(Nc1c(S(=O)(=O)c2ccccc2)c2nc3ccccc3nc2n1C1CCCCC1)c1ccccc1	-	-	-	-	-	41.3
O=C1CCCC2=C1C(c1ccccn1)Nc1ccc(C(=O)c3ccccc3)cc1N2 (stereo unspecified)	-	-	-	46	.	-
O=C(C[C@H]1CC[C@@H]2[C@H](COC[C@@H](O)CN2C(=O)c2ccccn2)O1)N1CCN(c2ccccc2)CC1	-	-	-	-	-	-
CC(NC(=O)COC(=O)C1CCN(c2ccc(C(F)(F)F)cn2)CC1)c1ccc(F)cc1 (stereo unspecified)	-	-	-	-	-	-
Cc1ccc(C(=O)N2CCN(Cc3ccccc3)CC2)o1	-	-	-	-	.	-
O=C(C1CCN(S(=O)(=O)N2CCC3(CC2)OCCO3)CC1)N1CCc2ccccc2C1	-	-	-	-	-	-
COc1ccccc1-c1ccc([C@H]2[C@@H](CO)N[C@@H]2CNC(=O)C2CCCC2)cc1	-	-	-	.	.	-
O=C(Cc1ccncc1)NCC[C@@H]1CC[C@H](NC(=O)Nc2ccc(F)cc2)[C@H](CO)O1	-	-	-	.	-	-
CC1CCN(CCCNC(=O)COc2cc(=O)n(C)c3ccccc23)CC1	-	-	-	-	-	78.2
CCC(=O)N1[C@H](CO)[C@@H](c2ccccc2)C12CN(CC1CCOCC1)C2	-	-	-	.	-	-
O=C(C[C@H]1CC[C@@H](NS(=O)(=O)c2cccc(F)c2)[C@H](CO)O1)NCc1ccc2c(c1)OCO2	-	-	-	-	-	-
Cn1c2ccccc2c2cc(/C=N/NC(=O)c3cc(O)ccc3O)ccc21	-	-	-	-	.	48.2
CCCNC(=O)C[C@@H]1C[C@H]2c3cc(NC(=O)NC4CCCC4)ccc3O[C@H]2[C@H](CO)O1	-	-	-	-	-	-
O=C(C[C@@H]1C=C[C@H](NC(=O)Nc2ccc3c(c2)OCO3)[C@H](CO)O1)NCc1ccc(Cl)cc1	-	-	-	-	-	-
COc1ccc(S(=O)(=O)N(C)C[C@H]2Oc3cc(C#CC4CCCCC4)ccc3S(=O)(=O)N([C@H](C)CO)C[C@@H]2C)cc1	.	-	-	-	-	-
Cc1cc(C(=O)Nc2cccc3c2O[C@H](CN(C)C(=O)Nc2ccc(F)cc2)[C@@H](C)CN([C@@H](C)CO)C3=O)n(C)n1	-	-	-	-	-	-
